Calls of active or inactive are those of the source.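 The calls were made as follows, unless noted: active = a full or partial loss of lipid-probe fluorescence in the fish gall bladder, intestine or both, judged by eye; inactive = no fluorescence loss, or compound toxic to the fish.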
Legend:
[1] = inhibitors of TNFa-induced NFkB p65 translocation, primary screen, imaging, HUVEC, MLSMR starter and 10KST1 sets (AID 438;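 active = inhibition above 20% together with a positive visual image hit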;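 also: compound added about 3h40 before a 20 min TNFalpha stimulation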;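 as to inhibition: signal is the nuclear over cytoplasmic p65 intensity ratio per well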); conditions: HUVEC TNFa-induced p65 nuclear translocation; cell count: measured here: nuclei count (cytotoxicity indicator), at 2.08 µM; inhibition: at 2 µM, stronger effect = higher value, 0% TNFa-plus-vehicle, 100% no-TNFa wells
[2] = inhibitors of E-selectin induction by TNFa, primary screen, imaging, HUVEC, immunofluorescence, MLSMR starter and 10KST1 sets (AID 487;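 active = visually confirmed hit in the image check and inhibition above 20%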;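 as to inhibition: signal is fraction of cell area covered by stained E-selectin grains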;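 as to nuclei count: 100% = median nuclei count of all wells on the same plate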); conditions: HUVEC TNFalpha-induced E-selectin immunofluorescence imaging, at 2 µM; inhibition: stronger effect = higher value; nuclei count: measured here: cell number, toxicity
[3] = DUSP6 inhibitors restoring Erk phosphorylation by chemical complementation, primary imaging in DUSP6-transfected HeLa (AID 609;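 active = compounds giving at least 50% inhibition in the cell-based MKP-3 phosphatase rescue imaging test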;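 as to inhibition: phospho-Erk level distribution per well compared with pooled transfected vehicle control wells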); conditions: HeLa MKP-3 transfected, phospho-Erk imaging KS statistic, at 10 µM, cells stimulated with TPA for 15 min
[4] = biological target: Dual specificity protein phosphatase 6 (Homo sapiens) (UniProt Q16828); experiment: as above; conditions: HeLa MKP-3 transfected, phospho-Erk imaging KS statistic; at 10 µM; stronger effect = higher value; cells stimulated with TPA for 15 min
Chain of Dual specificity protein phosphatase 6 (Homo sapiens) (Q16828 whole entry, looked up): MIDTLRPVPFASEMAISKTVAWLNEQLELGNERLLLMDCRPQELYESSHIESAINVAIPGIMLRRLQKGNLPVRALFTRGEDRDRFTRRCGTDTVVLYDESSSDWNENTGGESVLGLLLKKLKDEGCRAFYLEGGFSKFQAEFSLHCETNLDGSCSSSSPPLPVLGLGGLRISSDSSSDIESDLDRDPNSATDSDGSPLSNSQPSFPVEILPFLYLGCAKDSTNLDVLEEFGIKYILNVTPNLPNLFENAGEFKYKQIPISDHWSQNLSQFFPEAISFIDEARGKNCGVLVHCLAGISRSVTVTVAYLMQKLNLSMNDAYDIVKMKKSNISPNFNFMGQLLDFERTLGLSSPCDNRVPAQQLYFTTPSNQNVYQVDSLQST

[5] = biological target: Voltage-gated potassium channel subunit beta-2 (Rattus norvegicus) (UniProt P62483); experiment: KvBeta enzyme negative modulators, primary screen, biochemical, NADPH fluorescence (AID 622;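 active = fluorescence slope higher than the sample average by over 3 SD, cut at about -0.22 in these data, passing the limit was not always enough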;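 also: slope of raw intensity against log time taken from 70 to 1610 s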); conditions: recombinant KvBeta, 4-cyanobenzaldehyde reduction, at 10 µM, stronger effect = higher value
Chain of Voltage-gated potassium channel subunit beta-2 (Rattus norvegicus) (P62483 whole entry, looked up): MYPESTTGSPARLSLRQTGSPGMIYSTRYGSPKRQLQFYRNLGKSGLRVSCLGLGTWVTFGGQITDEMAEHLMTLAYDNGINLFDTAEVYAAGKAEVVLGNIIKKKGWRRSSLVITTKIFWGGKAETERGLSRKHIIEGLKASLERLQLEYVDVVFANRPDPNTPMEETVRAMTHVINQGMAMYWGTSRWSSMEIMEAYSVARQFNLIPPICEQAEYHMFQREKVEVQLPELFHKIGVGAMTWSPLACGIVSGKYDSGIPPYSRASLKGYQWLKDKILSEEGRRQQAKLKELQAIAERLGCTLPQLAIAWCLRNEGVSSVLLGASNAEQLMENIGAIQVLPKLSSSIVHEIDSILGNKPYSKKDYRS

[6] = biological target: Voltage-gated potassium channel subunit beta-2 (Rattus norvegicus) (UniProt P62483); experiment: KvBeta positive modulators, primary screen, biochemical, NADPH fluorescence (AID 623;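 active = NADPH fluorescence slope more negative than the mean of all samples by about 3 SD, 99.7% confidence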;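 also: fluorescence intensity change per second fitted from 20 to 320 s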); conditions: Recombinant KvBeta, NADPH fluorescence decrease slope, 10 min; at 10 µM; stronger effect = lower value
[7] = biological target: Alpha-2C adrenergic receptor (Homo sapiens) (UniProt P18825); experiment: modulators of alpha2C/GIRK thallium flux, primary screen, cell-based, HEK293 alpha2C/GIRK1/2 (AID 624;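 active = fluorescence slope after compound addition differing from the mean of all screened samples at 99.7% confidence, in either direction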;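 also: slope of fluorescence ratio to pre-addition baseline per second over 15 to 24 s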); conditions: thallium flux BTC fluorescence, at 10 µM, actives lie on both sides
Chain of Alpha-2C adrenergic receptor (Homo sapiens) (P18825 whole entry, looked up): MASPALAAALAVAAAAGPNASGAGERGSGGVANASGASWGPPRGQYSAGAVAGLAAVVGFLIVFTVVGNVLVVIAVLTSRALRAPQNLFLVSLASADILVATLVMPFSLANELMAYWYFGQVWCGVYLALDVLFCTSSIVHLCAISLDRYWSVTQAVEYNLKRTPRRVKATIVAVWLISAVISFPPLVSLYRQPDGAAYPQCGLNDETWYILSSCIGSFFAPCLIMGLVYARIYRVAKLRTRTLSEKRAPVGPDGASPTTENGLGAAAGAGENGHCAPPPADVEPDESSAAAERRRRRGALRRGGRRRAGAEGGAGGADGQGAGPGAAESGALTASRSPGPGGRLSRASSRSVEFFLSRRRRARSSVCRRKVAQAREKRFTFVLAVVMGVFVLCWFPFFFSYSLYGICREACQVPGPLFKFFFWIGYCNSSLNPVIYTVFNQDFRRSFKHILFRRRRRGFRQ

[8] = inhibitors of larval lipid processing in zebrafish, primary screen, whole organism, PED6 fluorescence, gall bladder and intestine (AID 686); conditions: Zebrafish larvae PED6 lipid processing, fluorescence scoring; screened at 20 µM (by protocol);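 also: larvae 5 to 7 days old with five fish per well; signal comes from phospholipase A2 cleavage of quenched PED6 carried via bile; overnight exposure to compound and PED6 before scoring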
In short: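 Also added: quenched phospholipase substrate PED6, 100 nM final, ingested by larvae; System: zebrafish larvae, 5-7 d; Quantity: 5 larvae per well; Compound: 20 µM single dose; Schedule: overnight compound and PED6 incubation; Read-out: visual per-well fluorescence inhibition score; Measured by: By-eye fluorescence microscopy; Medium: E3.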

[9] = inhibitors of Chlamydomonas gravitaxis, primary screen, whole organism, Chlamydomonas reinhardtii, WT vs cilia-less mutant, absorbance, 96-well (AID 463189;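 active = inhibition at or above 50% relative to wild type and mutant plate controls; inactive = inhibition below 50%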;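 also: 0% = wild type cc124 cells in DMSO and 100% = ciliumless bld1 mutant cells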); conditions: OD600 absorbance, 2 days, at 10 µM, stronger effect = higher value
[10] = measured here: cell density z-score
[11] = measured here: nuclear c-Myc green intensity z-score
[12] = measured here: nuclear pErk red intensity z-score, stronger effect = higher value

| Structure (SMILES) | cell count [1] | inhibition [1] | inhibition [2] | nuclei count [2] [%] | z-score [3, 10] | z-score [3, 11] | z-score [3, 12] | inhibition [4] | fluorescence slope [5] | NADPH fluorescence slope [6] | slope [7] | outcome [8] | inhibition [9] |
| --- | --- | --- | --- | --- | --- | --- | --- | --- | --- | --- | --- | --- | --- |
| COc1cccc(-c2nc(N3CCN(Cc4ccccc4)CC3)c3ccccc3n2)c1O | 578 | -4.5% (inactive) | 7% (inactive) | 126 | -0.018 | 0.0703 | 0.663 | 3.5% (inactive) | -0.272 (inactive) | 8.6e-06 (inactive) | 0.0051 (inactive) | inactive | 8.35% (inactive) |
| COc1ccccc1C1/C(=C(/O)c2ccc(C)cc2)C(=O)C(=O)N1Cc1ccco1 (stereo unspecified) | 550 | 9.2% (inactive) | 6.3% (inactive) | 101 | 0.623 | 0.192 | -1.11 | -11.5% (inactive) | -0.552 (inactive) | -6.1e-05 (inactive) | 0.00643 (inactive) | inactive | -13.2% (inactive) |
| C=CCOc1nc2c(c(=O)n(C)c(=O)n2C)n1Cc1ccccc1Cl | 617 | 0.6% (inactive) | 39.7% (inactive) | 155 | -1.51 | -0.0292 | 0.274 | 16.8% (inactive) | -0.515 (inactive) | -0.000108 (inactive) | 0.0054 (inactive) | inactive | 1.08% (inactive) |
| O=C(Nc1nc(=O)c2ccccc2s1)c1ccccc1 | 647 | 5.5% (inactive) | -58.7% (inactive) | 158 | 0.159 | -0.389 | 0.0783 | 9.61% (inactive) | -0.505 (inactive) | -4.5e-05 (inactive) | 0.00905 (active) | inactive | 13.1% (inactive) |
| Cc1cccc(OCc2nc(C)cc(=O)[nH]2)c1 | 594 | -7.7% (inactive) | -84.7% (inactive) | 173 | 2.18 | 0.349 | -1.33 | 14% (inactive) | -0.409 (inactive) | -2.4e-05 (inactive) | 0.00552 (inactive) | inactive | -4.66% (inactive) |
| CC1(C)NC(=O)N(CC(O)COc2ccccc2C(=O)Nc2ccccc2)C1=O (stereo unspecified) | 418 | -22.7% (inactive) | -2.7% (inactive) | 93.5 | -0.97 | 1.76 | -1.28 | 14% (inactive) | -0.495 (inactive) | -0.000337 (inactive) | 0.00492 (inactive) | inactive | 18.8% (inactive) |
| Cc1nc(N2CCOCC2)c(C#N)c2c1COC(C)(C)C2 | 582 | -0.2% (inactive) | -43.9% (inactive) | 99.8 | -1.02 | 1 | -1.11 | 3.66% (inactive) | -0.521 (inactive) | -4.3e-05 (inactive) | 0.00501 (inactive) | inactive | -6.08% (inactive) |
| Nc1nonc1OCCc1ccccc1 | 540 | -5.8% (inactive) | -31.5% (inactive) | 160 | 0.698 | 1.41 | 0.0192 | -6.06% (inactive) | -0.439 (inactive) | -4.6e-05 (inactive) | 0.00604 (inactive) | inactive | -3.19% (inactive) |
| CCCC(=O)Nn1cnc2c(c1=O)C1(CCCC1)Cc1ccccc1-2 | 558 | -2.6% (inactive) | -157% (inactive) | 108 | -0.794 | -0.594 | -0.952 | 11.9% (inactive) | -0.327 (inactive) | 2.7e-05 (inactive) | 0.00422 (inactive) | inactive | -19.9% (inactive) |
| CNC(=O)c1cc2ccccc2o1 | 323 | -23.3% (inactive) | -72.9% (inactive) | 132 | -1.3 | -0.443 | -1.56 | -5.26% (inactive) | -0.428 (inactive) | -4.2e-05 (inactive) | 0.00621 (inactive) | inactive | 32% (inactive) |
| COc1cc(C2C3C(=O)N(c4ccccc4)C(=O)C3ON2c2ccccc2)ccc1O (stereo unspecified) | 322 | -4.2% (inactive) | -22.7% (inactive) | 171 | 0.353 | -0.666 | -0.00927 | 5.42% (inactive) | -0.418 (inactive) | -0.000156 (inactive) | 0.00862 (inactive) | inactive | -1.03% (inactive) |
| S=c1[nH]nc(-c2ccccc2)n1Cc1ccccc1 | 506 | 0% (inactive) | -83.3% (inactive) | 170 | 0.046 | 1.63 | -0.862 | 7.48% (inactive) | -0.391 (inactive) | -9.1e-05 (inactive) | 0.00591 (inactive) | inactive | -5.83% (inactive) |
| CC1(c2ccco2)NC(=O)NC1=O (stereo unspecified) | 665 | -2.9% (inactive) | -112% (inactive) | 160 | -0.981 | -0.00713 | 0.00425 | -3.98% (inactive) | -0.492 (inactive) | -0.00016 (inactive) | 0.00442 (inactive) | inactive | -5.4% (inactive) |
| COc1ccc(Cl)cc1N=Cc1c(O)cc(C)oc1=O | 347 | -4.9% (inactive) | -136% (inactive) | 189 | 0.57 | -0.693 | 0.874 | 12.3% (inactive) | -0.415 (inactive) | -0.0002 (inactive) | 0.00387 (inactive) | inactive | 16.9% (inactive) |
| N/C(=N\c1nc2ccccc2o1)NC(=O)c1ccccc1NC(=O)c1ccccc1 | 614 | 5.2% (inactive) | -20.4% (inactive) | 160 | 1.3 | -0.342 | -0.375 | 2.46% (inactive) | -0.361 (inactive) | -2e-05 (inactive) | 0.0114 (inactive) | inactive | 9.27% (inactive) |
| CSC1=Nc2sc3c(c2C2=NCCN12)CC(C)(C)OC3 | 540 | -10.5% (inactive) | -3.3% (inactive) | 176 | -0.539 | 0.758 | -0.378 | 3.66% (inactive) | -0.508 (inactive) | -4.5e-05 (inactive) | 0.00474 (inactive) | inactive | 64.3% (active) |
| CC1(C)Cc2c(c(-c3ccccc3)nc3[nH][nH]c(=O)c23)CO1 | 666 | -17.1% (inactive) | -370% (inactive) | 162 | 0.742 | -0.0557 | 0.36 | -3.98% (inactive) | -0.513 (inactive) | -7.2e-05 (inactive) | 0.00403 (inactive) | inactive | 21% (inactive) |
| COC(=O)c1ccc(CSc2ncnc3c2sc2nc(N4CCOCC4)c4c(c23)CCCC4)o1 | 565 | -11.6% (inactive) | 7.4% (inactive) | 164 | 0.509 | -1.97 | -0.0919 | 1.48% (inactive) | -0.237 (inactive) | -1e-05 (inactive) | 0.00899 (inactive) | inactive | -7.35% (inactive) |
| Cc1nc(N2CCN(Cc3ccccc3)CC2)c(C#N)c2c1COC(C)(C)C2 | 686 | -5.4% (inactive) | -178% (inactive) | 195 | 0.66 | -1.21 | 0.193 | 3.66% (inactive) | -0.487 (inactive) | -0.000123 (inactive) | 0.00373 (inactive) | inactive | -5.61% (inactive) |
| Cc1c(/C(O)=C2\C(=O)C(=O)N(CCCN(C)C)C2c2ccccc2)cnn1-c1ccccc1 (stereo unspecified) | 528 | 1.1% (inactive) | -134% (inactive) | 139 | -0.232 | 0.596 | 1.69 | 1.6e-07% (inactive) | -0.579 (inactive) | -2.7e-05 (inactive) | 0.00616 (inactive) | inactive | -16.4% (inactive) |
| CCC(C)Nc1nc(-c2cccc(OC)c2O)nc2ccccc12 (stereo unspecified) | 570 | 3.5% (inactive) | -68.3% (inactive) | 152 | -0.862 | -0.242 | 1.22 | 1.6e-07% (inactive) | -0.394 (inactive) | -5e-05 (inactive) | 0.00426 (inactive) | inactive | 65.6% (active) |
| Cc1ccc(S(=O)(=O)N2CCC(N3CCCCCC3)CC2)cc1 | 449 | -31.4% (inactive) | -231% (inactive) | 163 | 0.833 | -1.65 | 0.596 | 1.04% (inactive) | -0.29 (inactive) | -8.7e-06 (inactive) | 0.0051 (inactive) | inactive | 116% (active) |
| COc1ccc(-c2nn3c(-c4ccccn4)nnc3s2)cc1OC | 638 | -8.9% (inactive) | 36.9% (inactive) | 169 | 0.845 | -0.297 | -0.421 | -2.47% (inactive) | -0.407 (inactive) | -0.000141 (inactive) | 0.00665 (inactive) | inactive | 22% (inactive) |
| C=CCN(C(=O)CCC(=O)O)C1CC(=O)N(c2ccc(OCCC)cc2)C1=O (stereo unspecified) | 454 | -10.8% (inactive) | -213% (inactive) | 223 | 0.015 | -1.26 | -0.0284 | -2.29% (inactive) | -0.384 (inactive) | -2.5e-05 (inactive) | 0.00464 (inactive) | inactive | 6.01% (inactive) |
| CC1(C)Cc2c(sc3ncn4nnnc4c23)CO1 | 685 | -0.9% (inactive) | -182% (inactive) | 180 | 1.78 | -1.07 | 0.925 | 13.2% (inactive) | -0.522 (inactive) | -3.9e-05 (inactive) | 0.00539 (inactive) | inactive | 9.27% (inactive) |
| Cc1ccc(S(=O)(=O)N2CCN(c3nc(C)c4c(c3C#N)CC(C)(C)OC4)CC2)cc1 | 645 | -13.9% (inactive) | 9.7% (inactive) | 182 | 1 | -1.7 | 0.0451 | 22.7% (inactive) | -0.471 (inactive) | -0.000183 (inactive) | 0.0077 (inactive) | inactive | 110% (active) |
| C=CCn1c(-c2ccccc2)n[nH]c1=S | 492 | -1.5% (inactive) | 71% (active) | 124 | -1.14 | 2.62 | -0.366 | 4.25% (inactive) | -0.512 (inactive) | -0.000177 (inactive) | 0.00512 (inactive) | inactive | 5.46% (inactive) |
